RanGTP-Impb inh: disruptors of Ran-importin-beta complex formation – biochemical, FRET, CFP-Ran, YFP-importin-beta, homogeneous, primary screen; inhibition, % (no concentration beside the values); 1.1% of 300,000 active; cell-free CFP-Ran/YFP-importin-beta FRET ratio; AID 2216;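 active = more than half of the replicate wells show a fall in the fluorescence ratio signal beyond about 16%, limit read from the data, passing the limit was not always enough; inconclusive = exactly half of the replicate wells pass the set limit; inactive = fewer than half of replicates pass the limit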;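 also: 0% = DMSO wells and 100% = Ran loaded with GDP instead of GTP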
Runt-CBFb FRET: blocks binding of human RUNX1 Runt domain to CBFb; 0.46% of 220,000 active; Cerulean-Runt/Venus-CBFb FRET ratio 530/480, 1 h; Q01196+Q13951; inhibition, % at 20 µM;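 active = inhibition over about 50% at 20 µM in the single-dose screen, limit read from the data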;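 also: 0% = DMSO wells and 100% = excess unlabeled CBFb competitor control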
Target sequence (Q01196 whole entry, looked up, the tested form may be a part): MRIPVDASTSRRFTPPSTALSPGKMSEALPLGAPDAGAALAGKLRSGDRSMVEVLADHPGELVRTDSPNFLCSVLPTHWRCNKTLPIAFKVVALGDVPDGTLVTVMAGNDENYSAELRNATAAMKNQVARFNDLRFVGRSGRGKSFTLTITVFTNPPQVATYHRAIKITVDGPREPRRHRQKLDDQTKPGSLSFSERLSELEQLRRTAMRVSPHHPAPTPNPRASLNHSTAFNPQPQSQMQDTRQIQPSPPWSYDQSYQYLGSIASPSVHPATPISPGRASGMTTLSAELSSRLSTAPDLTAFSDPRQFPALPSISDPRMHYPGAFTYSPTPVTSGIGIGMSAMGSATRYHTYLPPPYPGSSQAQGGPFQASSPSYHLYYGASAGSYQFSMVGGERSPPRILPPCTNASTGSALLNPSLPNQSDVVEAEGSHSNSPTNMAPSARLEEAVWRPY
Target sequence (Q13951 whole entry, looked up, the tested form may be a part): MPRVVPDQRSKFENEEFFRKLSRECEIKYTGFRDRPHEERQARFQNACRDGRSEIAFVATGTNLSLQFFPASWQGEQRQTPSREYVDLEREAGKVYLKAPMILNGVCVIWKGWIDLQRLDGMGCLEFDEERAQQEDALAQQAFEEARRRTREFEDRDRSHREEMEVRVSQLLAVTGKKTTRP
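Assay system: Cerulean-Runt domain fusion protein, energy donor; Signal: fluorescence energy transfer, 422 nm excitation, 530/480 nm emission; Timing: 1 h compound exposure, room temperature; Control set: unlabeled CBFb; Medium: Tris buffer pH 7.5 with salts and BSA; Compound: single test concentration of 20 µM, 1% DMSO final; Probe or stimulus: Venus-CBFb 100 nM.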
Hck-Nef inh: inhibitors of human Hck kinase activated by Nef. P08631. Recombinant Hck-YEEI plus Nef, Z-Lyte FRET kinase assay. inhibition, % at 20 µM. 0.68% of 220,000 active. AID 463187;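 active = Hck-Nef kinase inhibition above about 50%, limit read from the data; inactive = inhibition below that limit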;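 also: 0% = DMSO with Hck plus Nef and 100% = Hck alone without Nef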
Runt-SMMHC FRET: Runt domain-CBFb-SMMHC interaction inhibition. Cerulean-Runt/Venus-CBFb-SMMHC FRET ratio 530/480, 1 h. 0.74% of 220,000 active. AID 1434. inhibition, % at 20 µM. Q01196+Q13951;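 active = mean inhibition across duplicate retests at 20 µM reaching about 50%, limit read from the data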;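 also: 0% = DMSO wells and 100% = wells with excess untagged CBFb-SMMHC; inhibitors lower the FRET ratio by blocking Runt binding to CBFb-SMMHC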
L929 necroptosis: L929 zVAD cell death inhibition; L929 zVAD necroptosis rescue, ATP luminescence, 24 h; with zVAD 60 µM; viability rescue, % at 10 µM; 0.38% of 220,000 active; AID 1377;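 active = activation, scaled between plate controls, above about 75%, limit read from the data; inactive = activation under that limit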;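 also: 0% = zVAD with DMSO and 100% = DMSO alone without zVAD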
TNF death inh: blocks TNF-alpha induced death of Jurkat FADD-/- cells | Jurkat FADD-/- TNF necroptosis rescue, ATP luminescence, 24 h; 0 = TNF only, 100 = no-TNF cells | activation (protection from cell death), % at 10 µM | 0.068% of 220,000 active | AID 463075;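 active = activation, meaning protection from cell death, of at least 50% relative to plate controls; inactive = activation below 50%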;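 also: necroptosis triggered by 40 ng/mL TNF-alpha added together with compound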
Active calls of the source: *; u = inconclusive; x = no result shown. This is a sample that favours compounds with a hit; in the whole collection about 2.1% have one here.

SMILES | RanGTP-Impb inh | Runt-CBFb FRET | Hck-Nef inh | Runt-SMMHC FRET | L929 necroptosis | TNF death inh
Cn1c(NNC(=O)c2ccc(C(C)(C)C)cc2)cc(=O)n(C)c1=O | 7.2 | 41.4 | 1.3 | 77.2* | 0.8 | 2.2
O=c1c2ccccc2nc(/C=C/c2ccc(Br)cc2)n1CCO | 3.4 | x | x | x | x | x
Cc1cccn2c(=O)c3cc(C(=O)NCc4cccnc4)c(=N)n(C)c3nc12 | x | 98.4* | x | 74.2* | x | x
COc1ccc(/C=N/Nc2cc(C)nc(-n3nc(C)cc3C)n2)cc1 | -3.2 | -3.6 | -0.9 | 2.2 | 14.0 | -5.5
CCc1ccc(-c2ccc(C(=O)O)c(C)n2)cc1 | 3.0 | -1.4 | 2.1 | -1.9 | x | 2.8
O=C(c1cccc(S(=O)(=O)N2CCN(c3ccc(F)cc3)CC2)c1)N1CCCC(C(F)(F)F)C1 (stereo unspecified) | 2.1 | x | x | x | x | x
Cc1nn(C)c2nc(-c3cccs3)cc(C(F)(F)F)c12 | -1.1 | -2.9 | -1.9 | -3.0 | 4.2 | 3.3
COc1cc(NC(=O)c2n[nH]c(=O)c3ccccc23)cc(OC)c1 | -7.9 | 0.5 | 25.7 | 3.0 | 0.1 | 0.0
O=C(CC1Nc2c3ccccc3nc(=S)n2C1=O)NC1CCCCC1 (stereo unspecified) | -2.2 | -0.2 | 24.1 | -0.1 | 0.3 | 0.2
Cc1cc(C)c2c(=O)n(CC(=O)N3CCC(N4CCCCC4)CC3)sc2n1 | -1.6 | -10.1 | 0.7 | 64.4* | -0.3 | -4.5
Cc1cccc(C(=O)NC2=NCCS2)c1 | 4.0 | 2.0 | 76.1* | 1.9 | 2.7 | -0.7
CCCCn1c(=O)nc2n(-c3ccccc3C)c3ccccc3cc-2c1=O | 130.0* | 4.1 | 33.1 | 82.3* | 0.4 | 0.5
CCc1c(C)c(C#N)c2nc3ccccc3n2c1NCc1ccco1 | u | 21.4 | 5.8 | 71.6* | -0.5 | -2.6
S=C(Nc1ccc(Nc2ccccc2)cc1)Nc1ccccn1 | -1.6 | 15.8 | 94.4* | 6.6 | 0.6 | -7.2
CCN(CC)S(=O)(=O)c1ccc(C(=O)OC2CCCCC2CN(C)C)cc1 (stereo unspecified) | 25.9* | -0.2 | 1.2 | 4.2 | 0.2 | -2.1
CCN1CCC2(CC1)C(C#N)=C(N)Oc1c2sc2nc(C)cc(C)c12 | 27.9* | 6.9 | 1.6 | 34.1 | 6.5 | 2.1
Cc1ccccc1NC(=O)c1cc2c(=O)n3cccc(C)c3nc2s1 | 83.8* | x | x | x | x | x
CC(=O)c1cccc(-c2ccc3c(=O)[nH]c(Nc4ccccc4)cc3c2)c1 | 21.6* | x | x | x | x | x
O=C(NC(=S)N1CCCCC1c1cccnc1)c1ccc(F)cc1 (stereo unspecified) | 18.7* | x | x | x | x | x
Cc1ccc(-n2nc(CN3CCOCC3)c(-c3ccccc3)c2N)c(C)c1 | 3.2 | -1.0 | 0.7 | 1.6 | -0.5 | 0.4
COc1ccc(N2CCN(S(=O)(=O)CC34CCC(CC3=O)C4(C)C)CC2)cc1 (stereo unspecified) | 0.3 | x | x | x | x | x
CN(C)S(=O)(=O)c1cccc(NC(=S)N/N=C/c2cccc(O)c2)c1 | -1.7 | 2.9 | 24.3 | 2.3 | 1.1 | 0.3
CCCn1c(N)c(N(CCOC)C(=O)COC(=O)CSc2cc(C)c3ccccc3n2)c(=O)[nH]c1=O | -3.6 | x | x | x | x | x
COCCNC(=O)C(c1ccc(Cl)cc1)N(CCOC)C(=O)CCC(=O)Nc1ccccn1 (stereo unspecified) | -0.3 | x | x | x | x | x
Cc1ccccc1C(=O)N=c1c(C#N)cc2c(=O)n3cccc(C)c3nc2n1Cc1ccco1 | 110.3* | 124.0* | 12.6 | 57.8* | -0.2 | -0.7
SMILES | RanGTP-Impb inh | Runt-CBFb FRET | Hck-Nef inh | Runt-SMMHC FRET | L929 necroptosis | TNF death inh
CC1(c2ccc(Cl)cc2)NC(=O)N(CC(=O)N2CCN(S(=O)(=O)c3ccccc3)CC2)C1=O (stereo unspecified) | 1.3 | x | x | x | x | x
CCC(=O)Nc1cc(C)c(NC(=O)CCc2ccccc2)cn1 | 39.6* | 29.0 | 1.4 | 88.8* | 1.3 | 0.5
CCN(CC)c1cc(C)c(C#N)c2nc3ccccc3n12 | 31.9* | 55.0* | -54.5 | 90.1* | -0.6 | -3.0
CN(C)C(=O)CCC(=O)N1CCCC(C(=O)c2ccc(C(F)(F)F)cc2)C1 (stereo unspecified) | 1.0 | x | x | x | x | x
CCCCNC(=O)C(C#N)c1nc2ccccc2nc1N1CCCC1 (stereo unspecified) | 34.1* | 12.6 | -7.7 | 67.3* | 3.2 | 1.4
Cc1ccn2c(=O)nc(SCC(=O)NC3CCCCC3)nc2c1 | 3.3 | x | x | x | x | x
O=C(NC(Cc1ccccc1)C(=O)Oc1ccc2c(C(F)(F)F)cc(=O)oc2c1)OCc1ccccc1 (stereo unspecified) | 36.9* | 2.9 | 0.8 | 81.1* | 1.2 | 1.4
Cc1nc2ccccc2c(=O)n1CCc1ccc(O)cc1 | -0.8 | x | x | x | x | x
CCOc1ccc2nc(NCCNC(=O)c3cc(OC)c(OC)c(OC)c3)c(C#N)cc2c1 | 112.5* | x | x | x | x | x
C=CCn1c(=N)c(C(=O)OCC)cc2c(=O)n3cc(C)ccc3nc21 | x | 11.7 | x | 38.3 | x | x
O=C1NC(=S)S/C1=C\c1ccc(SCc2ccco2)o1 | x | 38.7 | 84.9* | 34.5 | 0.6 | -2.7
CC(=O)c1c(N2CCN(CCO)CC2)nc(=S)n(-c2ccccc2)c1C | 61.6* | 65.1* | 11.8 | 92.5* | 1.6 | -0.9
C/C(=N\NC(=S)NCCc1ccccc1)c1cccc(Br)c1 | 0.2 | 2.8 | -4.2 | -4.5 | -0.2 | -0.5
C(=N\Nc1nc2ccccc2[nH]1)/c1ccccn1 | 2.7 | -1.4 | 18.2 | 2.0 | 34.7 | -14.9
O=S(=O)(Nc1cccc(-c2nc3cccnc3s2)c1)c1ccc2c(c1)OCCO2 | -1.6 | 0.6 | 2.4 | 2.5 | 1.0 | -0.1
CC(C)(C)c1ccc(/C=C(\C#N)C(=O)Nc2ccccn2)cc1 | -1.5 | x | x | x | x | x
COc1cc(CNCCNC(=O)c2nonc2N)ccc1OCc1ccc(Cl)nc1 | -3.1 | 1.0 | 19.6 | 2.3 | 0.4 | 1.4
CCOc1ccc(NC(=O)CN2C(=O)/C(=C3\SC(=S)N(C4CCS(=O)(=O)C4)C3=O)c3ccccc32)cc1 (stereo unspecified) | x | 18.4 | 74.3* | 3.0 | -0.2 | -23.6
CCOc1ccc2nc3cc(NCc4ccc(OC)cc4)ccc3c(N)c2c1 | 26.7* | x | x | x | x | x
COc1ccc(C(=O)Nc2ccc(-c3ccc(C)o3)cc2)cc1S(=O)(=O)N1CCOCC1 | 1.5 | 7.9 | 1.5 | -14.0 | 83.8* | -11.2
C=CCc1cccc([C@@H]2[C@@H](C)CC[C@H]3C(=O)N4[C@@H](c5cc(OC)c(OC)c(OC)c5)c5[nH]c6ccccc6c5C[C@H]4C(=O)N23)c1 | -1.7 | 2.0 | -4.8 | 7.5 | 0.3 | -0.7
O=C(Nc1ccc2nc(-c3ccco3)c(-c3ccco3)nc2c1)NC1CC1 | 61.7* | -17.1 | 45.8 | -66.8 | -0.1 | -7.0
COC(Cc1ccccc1N1CCCC1=O)OC | 4.0 | x | x | x | x | x

Source: PubChem BioAssay
